According to article PMC7927141 (Molecular Pharmaceutics, 2021):
Read-outs that look alike come from different tables or passages of the source.

Tests used:
[1] = cited from earlier work
[2] = tested on: Sk-ChA-1 cells; experiment: In vitro cytotoxicity, SRB total protein assay, Sk-ChA-1; format: cell-based; conditions: Homo sapiens
How it was run: (§1)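 Cells grown in RPMI 1640 with 10% FBS, penicillin/streptomycin and 2 mM L-glutamine at 37 °C, 5% CO2. Seeded at 5 × 10^4 cells/well and cultured 24 h. Then exposed 24, 48 or 72 h to free test compound (DMSO, 0.4% v/v final) or micelle-loaded test compound in HBS, 0–200 μM; HBS controls. After PBS wash, SRB total protein read at 564 nm, normalized to control. IC50 from sigmoidal variable-slope nonlinear regression.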

[3] = tested on: Mz-ChA-1 cells; experiment: In vitro cytotoxicity, SRB total protein assay, Mz-ChA-1; format: cell-based, human
How it was run: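 Mz-ChA-1 cells in RPMI 1640 with 10% FBS, penicillin/streptomycin and 2 mM L-glutamine at 37 °C, 5% CO2. Seeded at 25 × 10^4 cells/well for slow growth, cultured 24 h. Then 24, 48 or 72 h with free test compound (DMSO, 0.4% v/v final) or micelle-encapsulated test compound in HBS, 0–200 μM; HBS-treated controls. PBS wash, SRB protein stain, absorbance 564 nm, viability versus control. IC50 by sigmoidal variable-slope curve fit.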

[4] = tested on: Neuro2A cells; experiment: In vitro cytotoxicity, SRB total protein assay, Neuro2A; format: cell-based, murine
How it was run: as §1

[5] = tested on: cancer cells (Neuro2A, EGI-1, TFK-1, Mz-ChA-1); experiment: Association and uptake by flow cytometry and confocal microscopy; format: cell-based; conditions: 20 μM, flow cytometry
How it was run: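 5 × 10^5 cells/well, grown 18 h. Medium replaced by nonsupplemented medium containing 20 μM test compound, free (0.4% DMSO final) or micelle-loaded, or Cy5-labelled micelles at 0.3 mg/mL. Incubated 1 or 4 h, rinsed twice with PBS, trypsinized, analysed by flow cytometry. Confocal imaging on coverslips after 0.5, 1 and 4 h at 37 °C, excitation 405/633 nm.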

[6] = Circulation kinetics of Cy7-labeled curcumin micelles in mice; format: in vivo, BALB/c mice
How it was run: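 Female mice received 9% (w/w) curcumin-loaded Cy7-labelled mPEG-b-p(HPMA-Bz) micelles i.v. (500 mg polymer/kg, 100–200 μL). EDTA blood was drawn submandibularly at 1 min (set as 100% dose), 10 min and 1 h, and by cardiac puncture at 4 and 24 h. Plasma was ACN-extracted (1:4) and assayed for curcumin by C18 RP-HPLC at 425/254 nm. Parameters came from two-compartmental analysis.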

[7] = tested on: TFK-1 cells; experiment: In vitro cytotoxicity, SRB total protein assay, TFK-1; format: cell-based; conditions: Homo sapiens
How it was run: as §1

[8] = tested on: EGI-1 cells; experiment: In vitro cytotoxicity, SRB total protein assay, EGI-1; format: cell-based; conditions: Homo sapiens
How it was run: as §1

[9] = tested on: different types of cancer cell lines; conditions: cited from earlier work
[10] = Biodistribution of Cy7-labeled curcumin micelles in mice; format: in vivo, BALB/c mice; conditions: 4 and 24 h post-administration, iv 50 mg curcumin/kg in micelles
[11] = read-out: IC50 after 48 and 72 h
[12] = female, BALB/c, mouse, plasma, iv, 7.8 mg/kg
[13] = iv, 50 mg curcumin/kg, two-compartmental

t1/2α relative to that reported for free curcumin ([6]; curcumin after iv curcumin-loaded micelles vs literature free curcumin): ~5 times
AUC(0-inf) [6, 12]: 319 µg·h/mL
clearance [6, 12]: 2.62 mL/min/kg
initial phase t1/2α ([6]; iv, 50 mg curcumin/kg as curcumin-loaded micelles): 6.7 min
V1 [6, 13]: 0.086 L/kg
V2 [6, 13]: 0.344 L/kg
loaded curcumin eliminated during the first hour ([6]; iv, 50 mg/kg curcumin in micelles): 90%
curcumin concentration in the different organs [10]: 0.2–3 μg/g tissue
Compound: COc1cc(/C=C/C(=O)CC(=O)/C=C/c2ccc(O)c(OC)c2)ccc1O [free curcumin, curcumin]
AUC ([1]; 50 mg/kg in mice, noncompartmental analysis, ref 63 (Gao et al.)): 60.3 µg·h/mL
normalized AUC ([1]; two studies): 1.2 (μg·h/mL)/(mg/kg)
IC50 ([2]; 24 h): 33.9 ± 1.3 µM
IC50 ([2]; 48 h): 21.5 ± 0.4 µM
IC50 ([2]; 72 h): 21.3 ± 0.4 µM
IC50 [2, 11]: ~20 µM
IC50 ([3]; Homo sapiens, 24 h, Mz-ChA-1, 24 h exposure): 48 µM
IC50 ([3]; Homo sapiens, 48 h, Mz-ChA-1, 48 h exposure): 38.4 ± 1.4 µM
IC50 ([3]; Homo sapiens, 72 h, Mz-ChA-1, 72 h exposure): 37.8 ± 1.1 µM
IC50 ([3]; Mz-ChA-1, 24 h exposure): 47.6 ± 1.6 µM
IC50 ([4]; 24 h exposure): 83.8 ± 13.5 µM
IC50 ([4]; Mus musculus, N2a, 24 h, 24 h exposure): 84 µM
IC50 ([4]; Mus musculus, N2a, 48 h, 48 h exposure): 15.6 ± 0.8 µM
IC50 ([4]; Mus musculus, N2a, 72 h, 72 h exposure): 23.3 ± 1.2 µM
time of incubation until intracellular detection [5]: ≤ 1 h
IC50 ([7]; 24 h): 27.7 ± 0.9 µM
IC50 ([7]; 48 h): 20.1 ± 0.9 µM
IC50 ([7]; 72 h): 17.5 ± 0.5 µM
IC50 [7, 11]: ~20 µM
IC50 ([8]; EGI-1, 24 h): 21.7 ± 0.5 µM
IC50 ([8]; EGI-1, 48 h): 18.2 ± 0.3 µM
IC50 ([8]; EGI-1, 72 h): 19.1 ± 0.3 µM
IC50 ([8]; EGI-1, read-out: IC50 after 48 and 72 h): ~20 µM
IC50 ([9]; read-out: IC50 mean ± SD): 21 ± 17 µM
IC50 ([9]; read-out: IC50 range): 1 to 100 µM
